Test results: article PMC12198371 (Nature Communications, 2025)
Values belong to the compound of their own block, whether it stands above or below them. Positions of bridges follow the written chain, without caps; N, C: chain ends. Residues, ends and D or L forms follow the SMILES beside them. No end group written: not given here.

Assays:
streptavidin (PT2) = streptavidin (PT2) (Streptomyces avidinii, UniProt P22629); assay: Yeast surface display titration; assay type: binding
α-chymotrypsin (PT5) = α-chymotrypsin (PT5) (Bos taurus, UniProt P00766); assay: Yeast surface display titration; assay type: binding, bovine
[1] = molecular target: bovine α-chymotrypsin (PT5) (Bos taurus, UniProt P00766); assay: Residual enzyme activity, chromogenic substrate; assay type: biochemical
α-chymotrypsin = settings: natural inhibitor, Fig. 9d; cited from earlier work
carbonic anhydrase (PT4) = carbonic anhydrase (PT4) (Bos taurus, UniProt P00921); assay: Yeast surface display titration; assay type: binding, bovine; settings: ratio of KDapp values
carbonic anhydrase (PT4), sequence (P00921 whole entry): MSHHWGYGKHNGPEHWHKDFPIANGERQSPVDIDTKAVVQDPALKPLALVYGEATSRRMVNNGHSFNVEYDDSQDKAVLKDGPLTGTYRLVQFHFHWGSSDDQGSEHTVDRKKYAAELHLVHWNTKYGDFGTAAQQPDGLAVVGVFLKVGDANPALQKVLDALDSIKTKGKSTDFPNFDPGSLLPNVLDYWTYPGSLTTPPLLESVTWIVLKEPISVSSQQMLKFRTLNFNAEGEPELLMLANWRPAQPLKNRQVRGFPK

[2] = molecular target: carbapenemase GES-5 (PT3) (Klebsiella pneumoniae, UniProt Q09HD0); assay: Surface plasmon resonance; assay type: binding; settings: soluble chemically synthesised isomers of MP3.2
carbapenemase GES-5 (PT3), sequence (Q09HD0 19-287): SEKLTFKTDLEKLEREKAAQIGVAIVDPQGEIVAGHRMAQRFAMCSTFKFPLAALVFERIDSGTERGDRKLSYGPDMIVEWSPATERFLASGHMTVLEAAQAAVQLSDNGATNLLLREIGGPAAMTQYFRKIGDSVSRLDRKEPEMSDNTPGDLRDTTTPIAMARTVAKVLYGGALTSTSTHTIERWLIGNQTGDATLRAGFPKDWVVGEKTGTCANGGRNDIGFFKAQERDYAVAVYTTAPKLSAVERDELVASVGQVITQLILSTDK
How it was run: (§1)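 Targets were amine-coupled with EDC/NHS, then ethanolamine pH 8.5. PT1 was coupled at 200 µg/mL and PT5 at 30 µg/mL, both in 10 mM NaAc pH 5.2. PT3 was coupled at 10 µg/mL in 10 mM NaAc pH 4.5. Two-fold dilutions of chemically synthesised peptide were run in PBS pH 7.4 with 0.005% Tween-20 and 2% DMSO, at 25 °C and 30 µL/min. KD, kon and koff were recorded.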

strep-tactin (PH2.1) = assay: Yeast surface display titration, specificity; assay type: binding; settings: from KDapp values
aldolase (PT1) [3] = molecular target: T1, aldolase (PT1) (Oryctolagus cuniculus, UniProt P00883); assay: Surface plasmon resonance; assay type: binding, rabbit; settings: PT1 (tetrameric), 600 pM vs 326 nM
T1 sequence (P00883 1-364): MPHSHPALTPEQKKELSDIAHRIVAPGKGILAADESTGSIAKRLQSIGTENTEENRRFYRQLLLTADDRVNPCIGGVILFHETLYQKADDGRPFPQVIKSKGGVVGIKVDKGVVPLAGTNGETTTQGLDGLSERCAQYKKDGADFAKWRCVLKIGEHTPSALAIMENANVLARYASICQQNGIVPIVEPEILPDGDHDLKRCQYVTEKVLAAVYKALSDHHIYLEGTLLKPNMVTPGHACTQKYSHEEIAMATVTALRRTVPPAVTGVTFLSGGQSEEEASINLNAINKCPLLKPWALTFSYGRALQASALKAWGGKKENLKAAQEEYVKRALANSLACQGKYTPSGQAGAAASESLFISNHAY
How it was run: as §1

aldolase (PT1) [4] = molecular target: T1, aldolase (PT1); assay: Yeast surface display titration; assay type: binding, rabbit

streptavidin (PT2), sequence (P22629 37-163 limits assumed): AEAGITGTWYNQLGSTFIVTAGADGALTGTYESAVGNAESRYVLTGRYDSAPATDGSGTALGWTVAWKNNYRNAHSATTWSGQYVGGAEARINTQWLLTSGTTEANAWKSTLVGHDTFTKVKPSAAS

Compound: ACHYHPQFYMRCSG (disulfide 2-12 (inferred)) [MP2.6]
tighter binding to PT2 than MP2.4 (streptavidin (PT2); ratio of KDapp values): 6 fold
Kd (streptavidin (PT2); read-out: KDapp, yeast-displayed peptide vs soluble PT2, text value): 0.2 to 0.3 nM

tighter binding to PT5 than MP5.5 (α-chymotrypsin (PT5); ratio of KDapp values): 46 fold
Kd (α-chymotrypsin (PT5); read-out: KDapp, yeast-displayed peptide vs soluble PT5, text value): 0.2 nM
Compound: ACAWCLRGTICCSG (also: bicyclic or more (positions not given here)) [MP5.4]

Compound: CC[C@H](C)[C@H](NC(=O)[C@@H](NC(=O)CNC(=O)[C@H](CCCNC(=N)N)NC(=O)[C@H](CC(C)C)NC(=O)[C@@H]1CSSC[C@H](NC(=O)[C@H](C)N)C(=O)N[C@@H](C)C(=O)N[C@@H](Cc2c[nH]c3ccccc23)C(=O)N1)[C@@H](C)O)C(=O)N[C@H]1CSSC[C@@H](C(=O)N[C@@H](CO)C(=O)NCC(N)=O)NC1=O [MP5.4.2] (H-ACAWCLRGTICCSG-NH2; disulfide 2-5, 11-12)
Ki [1]: 11.3 nM

Compound: CC[C@H](C)[C@@H]1NC(=O)[C@H]([C@@H](C)O)NC(=O)CNC(=O)[C@H](CCCNC(=N)N)NC(=O)[C@H](CC(C)C)NC(=O)[C@@H]2CSSC[C@@H](C(=O)N[C@@H](CO)C(=O)NCC(N)=O)NC(=O)[C@H](CSSC[C@H](NC(=O)[C@H](C)N)C(=O)N[C@@H](C)C(=O)N[C@@H](Cc3c[nH]c4ccccc34)C(=O)N2)NC1=O [MP5.4.1] (H-ACAWCLRGTICCSG-NH2; disulfide 2-11, 5-12)
Ki [1]: 50.8 nM

Compound: CC[C@H](C)[C@@H]1NC(=O)[C@H](C(C)C)NC(=O)[C@H](Cc2ccc(O)cc2)NC(=O)[C@H](Cc2ccccc2)NC(=O)[C@H](CCC(N)=O)NC(=O)[C@@H]2CCCN2C(=O)[C@H](Cc2c[nH]cn2)NC(=O)[C@H](Cc2ccc(O)cc2)NC(=O)[C@H](Cc2c[nH]cn2)NC(=O)[C@@H](NC(=O)[C@H](C)N)CSSC[C@@H](C(=O)N[C@@H](CO)C(=O)NCC(N)=O)NC1=O [MP2.2] (H-ACHYHPQFYVICSG-NH2; disulfide 2-12)
tighter binding to PT2 than MP2.5 (streptavidin (PT2); ratio of KDapp values): 3 fold

Compound: H-TVLRGCWTFSFPPKPCI-NH2 [HECI, reference compound]
Ki (α-chymotrypsin): 3900 nM

higher binding affinity for PT4 than MP4.4 (carbonic anhydrase (PT4)): 16 fold
tighter binding to PT4 than MP4.2 (carbonic anhydrase (PT4)): 4 fold
tighter binding to PT4 than MP4.3 (carbonic anhydrase (PT4)): 9 fold
Compound: ACLVGPYYMLDCSG (disulfide 2-12 (inferred)) [MP4.1]

Compound: MP3.2.2: chemically synthesised ‘two rings’ isomer of MP3.2 (ACRYICLSFRHCGWFCSG-NH2; disulfide 12-16, 2-6; N-terminus assumed; SMILES CC[C@H](C)[C@@H]1NC(=O)[C@H](Cc2ccc(O)cc2)NC(=O)[C@H](CCCNC(=N)N)NC(=O)[C@@H](NC(=O)[C@H](C)N)CSSC[C@@H](C(=O)N[C@@H](CC(C)C)C(=O)N[C@@H](CO)C(=O)N[C@@H](Cc2ccccc2)C(=O)N[C@@H](CCCNC(=N)N)C(=O)N[C@@H](Cc2c[nH]cn2)C(=O)N[C@H]2CSSC[C@@H](C(=O)N[C@@H](CO)C(=O)NCC(N)=O)NC(=O)[C@H](Cc3ccccc3)NC(=O)[C@H](Cc3c[nH]c4ccccc34)NC(=O)CNC2=O)NC1=O)
interaction with immobilised PT3 (SPR), in words [2]: no or very weak interactions

tighter binding to PT5 than MP5.5 (α-chymotrypsin (PT5); ratio of KDapp values): 3 fold
Compound: ACCYRIYCPCSG (also: bicyclic or more (positions not given here)) [MP5.3]

higher binding affinity to PT5 than MP5.2 (α-chymotrypsin (PT5); ratio of KDapp values): 2 fold
tighter binding to PT5 than MP5.5 (α-chymotrypsin (PT5); ratio of KDapp values): 5 fold
Compound: CC[C@H](C)[C@@H]1NC(=O)[C@H](Cc2c[nH]c3ccccc23)NC(=O)[C@H]([C@@H](C)O)NC(=O)[C@H](Cc2c[nH]c3ccccc23)NC(=O)[C@H](CC(=O)O)NC(=O)[C@H](CCCNC(=N)N)NC(=O)[C@@H](NC(=O)[C@H](C)N)CSSC[C@@H](C(=O)N[C@@H](CO)C(=O)NCC(N)=O)NC(=O)[C@H](CCC(N)=O)NC1=O [MP5.1] (H-ACRDWTWIQCSG-NH2; disulfide 2-10)

tighter binding to PH2.1 than to PT2 (strep-tactin (PH2.1)): ~ 10 fold
Compound: ACSMCHPQGDFCYWACSG (also: bicyclic or more (positions not given here)) [MP2.1]

Compound: MP3.2.1: chemically synthesised ‘two rings’ isomer of MP3.2 (ACRYICLSFRHCGWFCSG-NH2; disulfide 2-12, 6-16; N-terminus assumed; SMILES CC[C@H](C)[C@@H]1NC(=O)[C@H](Cc2ccc(O)cc2)NC(=O)[C@H](CCCNC(=N)N)NC(=O)[C@@H](NC(=O)[C@H](C)N)CSSC[C@@H]2NC(=O)[C@H](Cc3c[nH]cn3)NC(=O)[C@H](CCCNC(=N)N)NC(=O)[C@H](Cc3ccccc3)NC(=O)[C@H](CO)NC(=O)[C@H](CC(C)C)NC(=O)[C@H](CSSC[C@@H](C(=O)N[C@@H](CO)C(=O)NCC(N)=O)NC(=O)[C@H](Cc3ccccc3)NC(=O)[C@H](Cc3c[nH]c4ccccc34)NC(=O)CNC2=O)NC1=O)
interaction with immobilised PT3 (SPR), in words [2]: no or very weak interactions

Compound: CC(C)C[C@@H]1NC(=O)[C@H](C(C)C)NC(=O)[C@H](CCC(=O)O)NC(=O)[C@@H](NC(=O)[C@H](C)N)CSSC[C@@H](C(=O)N[C@@H](CO)C(=O)NCC(N)=O)NC(=O)CNC(=O)[C@H]([C@@H](C)O)NC(=O)[C@H](Cc2c[nH]c3ccccc23)NC(=O)[C@H](CC(=O)O)NC(=O)[C@H](Cc2ccc(O)cc2)NC(=O)[C@H](CO)NC1=O [MP1.1] (H-ACEVLSYDWTGCSG-NH2; disulfide 2-12)
discrepancy between KD by yeast surface titration and by SPR (aldolase (PT1) [3]): ~ 500 fold
Kd (aldolase (PT1) [4]): 0.6 nM

tighter binding to PH2.1 than to PT2 (strep-tactin (PH2.1)): ~2 fold
Compound: ACIMVHYDRVECSG (disulfide 2-12 (inferred)) [MP2.3]
